Test results as given in ChEMBL document CHEMBL1152321, “Recent advances in the chemistry and biology of new generation taxoids” (J Nat Prod, 2009).
Calls of active or inactive are those of the source. The calls are words filed in the database; no cut-off is given here.

Experiments:
DLD-1 [1] = assay: Antitumor activity against human DLD1 cells expressing P-glycoprotein xenografted in SCID mouse assessed as tumor growth delay at 20 mg/kg, iv administered on day 5, 8, 11 post tumor implantation; format: functional
Method in brief: (§1)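 SCID mice carrying subcutaneous Pgp+ DLD-1 human colon tumours were dosed i.v. q3d×3 on days 5, 8 and 11 after implant, in Tween/EtOH vehicle, with vehicle and untreated control groups. Growth delay was compared with controls by Cox-Mantel test. Cures were mice with no palpable tumour on day 167. Toxicity was counted as death or more than 20% body-weight loss.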

DLD-1 [2] = assay: Antitumor activity against human DLD1 cells expressing P-glycoprotein xenografted in SCID mouse assessed as tumor growth delay at 10 mg/kg, iv administered on day 5, 8, 11 post tumor implantation; format: functional; method in brief: as §1
DLD-1 [3] = assay: Antitumor activity against human DLD1 cells expressing P-glycoprotein xenografted in SCID mouse assessed as tumor growth delay at 40 mg/kg, iv administered on day 5, 8, 11 post tumor implantation; format: functional; method in brief: as §1
DLD-1 [4] = assay: Antitumor activity against human DLD1 cells expressing P-glycoprotein xenografted in SCID mouse assessed as no palpable tumors at 20 mg/kg, iv administered on day 5, 8, 11 post tumor implantation measured on day 167; format: functional, organism-based; parameters: dose 20 mg/kg; method in brief: as §1
Mus musculus [5] = species on record: Mus musculus; assay: Toxicity in SCID mouse assessed as decrease in body weight after day 15 to day 20; format: organism-based; parameters: scale not given: the % may be the effect or the level left; settings: in vivo
DLD-1 [6] = assay: Antitumor activity against human DLD1 cells expressing P-glycoprotein xenografted in SCID mouse assessed as no palpable tumors at 10 mg/kg, iv administered on day 5, 8, 11 post tumor implantation measured on day 167; format: functional, organism-based; parameters: dose 10 mg/kg; method in brief: as §1
[7] = Cytotoxicity against human primary pancreatic ductal cells up to 10 uM; format: cell-based
[8] = Cytotoxicity against P-glycoprotein deficient wild type human LCC-6 cells after 72 hrs; format: functional, cell-based; settings: LCC-6, 72 h
[9] = Cytotoxicity against human LCC-6 cells expressing P-glycoprotein after 72 hrs; format: functional, cell-based; settings: LCC-6, 72 h
PANC-1 = assay: Cytotoxicity against human PANC1 cells expressing mdr1, mrp1, mrp2, lrp genes after 72 hrs; format: functional, cell-based; settings: PANC-1, 72 h
Mus musculus [10] = assay: Toxicity in SCID mouse xenografted with human DLD1 cells assessed as decrease in body weight at 20 mg/kg, iv administered on day 5, 8, 11 post tumor implantation; format: organism-based, DLD-1; parameters: dose 20 mg/kg, route intravenous; settings: in vivo
NCI-H460 = assay: Cytotoxicity against human H460 cells after 72 hrs; format: functional, cell-based; settings: NCI-H460, 72 h
A2780 [11] = assay: Cytotoxicity against human wild type A2780 cells after 72 hrs; format: functional, cell-based; settings: A2780, 72 h
A2780 [12] = assay: Cytotoxicity against human cisplatin-resistant A2780 cells after 72 hrs; format: functional, cell-based; settings: A2780, 72 h
A2780 [13] = assay: Cytotoxicity against human topotecan-resistant A2780 cells after 72 hrs; format: functional, cell-based; settings: A2780, 72 h
[14] = Cytotoxicity against human paclitaxel and cyclosporine-resistant A2780TC3 cells overexpressing class 3 beta-tubulin after 72 hrs; format: functional, cell-based; settings: A2780TC3, 72 h
MCF7 [15] = assay: Cytotoxicity against P-glycoprotein deficient wild type human MCF7 cells after 72 hrs; format: functional, cell-based; settings: MCF7, 72 h
[16] = Cytotoxicity against multidrug-resistant human NCI/ADR cells after 72 hrs; format: functional, cell-based; settings: NCI/ADR-RES
HT-29 = assay: Cytotoxicity against human HT-29 cells after 72 hrs; format: functional, cell-based; settings: HT-29, 72 h
[17] = Induction of tubulin polymerization at 10 uM in absence of GTP
[18] = Induction of tubulin polymerization at 10 uM in presence of Ca2+
[19] = Cytotoxicity against human A2780/ADR cells after 72 hrs; format: functional, cell-based
[20] = Cytotoxicity against human paclitaxel and cyclosporine-resistant A2780TC1 cells overexpressing class 3 beta-tubulin after 72 hrs; format: functional, cell-based; settings: A2780TC1, 72 h
[21] = Activity ratio of compound IC50 to paclitaxel IC50 for paclitaxel and cyclosporine-resistant human A2780TC3 cells overexpressing class 3 beta-tubulin; format: functional
A2780 [22] = assay: Resistance factor, ratio of IC50 for paclitaxel and cyclosporine-resistant human A2780TC3 cells overexpressing class 3 beta-tubulin to IC50 for wild type human A2780 cells; format: functional
[23] = Resistance factor, ratio of IC50 for human LCC-6 cells expressing P-glycoprotein to IC50 for P-glycoprotein deficient wild type human LCC-6 cells; format: functional; parameters: reference not given here
MCF7 [24] = assay: Resistance factor, ratio of IC50 for P-glycoprotein deficient wild type human MCF7 cells to IC50 for multidrug-resistant human NCI/ADR cells; format: functional
A2780 [25] = assay: Resistance factor, […] harboring point mutation in beta-tubulin; format: functional

Row | Compound | Activity (DLD-1 [1]) [days] | Activity (DLD-1 [4]) | IC50 [8] [nM] | IC50 [9] [nM] | IC50 (A2780 [11]) [nM] | IC50 (A2780 [12]) [nM] | IC50 (A2780 [13]) [nM] | IC50 [14] [nM] | IC50 [19] [nM] | IC50 [20] [nM] | Ratio IC50 [21] | Ratio IC50 (A2780 [22]) | further results
1 | CC(=O)O[C@@]12CO[C@@H]1C[C@H](O)[C@@]1(C)C(=O)[C@H](OC(=O)C3CC3)C3=C(C)[C@@H](OC(=O)[C@H](O)[C@H](C=C(C)C)NC(=O)OC(C)(C)C)C[C@@](O)([C@@H](OC(=O)c4ccccc4)[C@H]21)C3(C)C | >150 | Active | – | – | – | – | – | – | – | – | – | – | Activity (DLD-1 [2]): 37 days; Activity (DLD-1 [3]): >150 days; Activity (Mus musculus [5]): 3%; Activity (DLD-1 [6]): inactive; Activity [7]: Not Active
2 | CC(=O)O[C@H]1C(=O)[C@@]2(C)[C@H]([C@H](OC(=O)c3ccccc3)[C@]3(O)C[C@H](OC(=O)[C@H](O)[C@@H](NC(=O)c4ccccc4)c4ccccc4)C(C)=C1C3(C)C)[C@]1(OC(C)=O)CO[C@@H]1C[C@@H]2O [PACLITAXEL] | 8 | inactive | 2.45 | 110 | 1.7 | 2.2 | 7.2 | 17800 | – | – | – | – | IC50 (PANC-1): 25.7 nM; Activity (Mus musculus [10]): Non-toxic; IC50 (NCI-H460): 4.9 nM
3 | CC(=O)O[C@H]1C(=O)[C@@]2(C)[C@H]([C@H](OC(=O)c3ccccc3)[C@]3(O)[C@H]4OCC/C=C/c5ccccc5C(=O)N[C@@H](c5ccccc5)[C@@H](O)C(=O)O[C@@H]4C(C)=C1C3(C)C)[C@]1(OC(C)=O)CO[C@@H]1C[C@@H]2O | – | – | 2.09 | 129 | 31 | – | – | – | – | – | – | – | IC50 (MCF7 [15]): 3.49 nM; IC50 [16]: 183 nM; IC50 (HT-29): 17 nM; inhibition [17]: Active; inhibition [18]: Active
4 | CC(=O)O[C@@]1(C2/C(C)=C(/O)C(=O)C3=C(C)[C@@H](OC(=O)[C@H](O)[C@H](CC(C)C)NC(=O)OC(C)(C)C)C[C@@](O)([C@H]2OC(=O)c2ccccc2)C3(C)C)CO[C@@H]1CCO (stereo partly specified) | – | – | – | – | 17.4 | 16.8 | 27.5 | 2240 | 2620 | 2060 | 8 | 129 | –
5 | CC(=O)O[C@@]1([C@@H]2/C(C)=C(/O)C(=O)C3=C(C)[C@@H](OC(=O)[C@H](O)[C@H](CC(C)C)NC(=O)OC(C)(C)C)C[C@@](O)([C@H]2OC(=O)c2cccc(F)c2)C3(C)C)CO[C@H]1CCO | – | – | – | – | 11.1 | 11.8 | 12.8 | 460 | 3730 | 1500 | 39 | 41 | –
6 | CCC(=O)O[C@H]1C(=O)[C@@]2(C)[C@H]([C@H](OC(=O)c3cccc(OC)c3)[C@]3(O)C[C@H](OC(=O)[C@H](O)[C@H](C=C(C)C)NC(=O)OC(C)(C)C)C(C)=C1C3(C)C)[C@]1(OC(C)=O)CO[C@@H]1C[C@@H]2O | – | – | 1 | – | – | – | – | – | – | – | – | – | Ratio [23]: 0.9; Ratio (MCF7 [24]): 0.92; Ratio (A2780 [25]): 5.1
